This is an account of results in ChEMBL document CHEMBL1130136, “Novel biological response modifiers: phthalimides with tumor necrosis factor-alpha production-regulating activity” (J Med Chem, 1997).

In brackets after ≈: the same amount, converted by molar mass.

Experiment [1] concerns HL-60. Briefly: Inhibition of 50 nM okadaic acid induced tumor necrosis factor-alpha production in human leukemia cell line (HL-60) by 0.3 uM. The class given is functional. The gist of the method: (§1)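 HL-60 cells (2.5 × 10⁵ in 0.5 mL, i.e. 5 × 10⁵/mL), growing exponentially in RPMI1640 + 10% FBS, were exposed to 10 nM TPA or 50 nM OA together with 0.3 μM test compound for 16 h at 37 °C. Secreted TNF-α was quantified by ELISA and expressed as % of inducer-alone production. Each run was done in duplicate or triplicate (mean taken) and repeated at least three times.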

Experiment [2] has as its system HL-60. Put plainly: Amount of tumor necrosis factor-alpha produced by human leukemia cell line (HL-60) stimulated with 10 nM12-O-tetradecanoylphorbol 13-acetate (TPA) at 0.3 uM, measured by ELISA. The class given is functional. The gist of the method: as §1
Experiment [3] relates to WI-38. Briefly: The cytotoxicity of the compounds assessed using human embryonic lung fibroblast WI-38 cells at (83 micro M). In kind it is functional, cell-based. The gist of the method: (§2)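 WI-38 human embryonic lung fibroblasts (5 × 10³ cells/well) in RPMI1640 + 10% FCS were exposed to graded concentrations of compound for 48 h at 37 °C. Viability was read by WST-1 with 1-methoxy PMS (2 h, 37 °C; absorbance at 450 nm). IC50 was reported in μg/mL, with the μM equivalent in parentheses.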

Experiment [4] concerns WI-38. Briefly: The cytotoxicity of the compounds assessed using human embryonic lung fibroblast WI-38 cells at (53 micro M). In kind it is functional, cell-based. The gist of the method: as §2
Experiment [5] deals with HL-60. Briefly: Tumor necrosis factor-alpha production in human leukemia cell line (HL-60) stimulated with 50 nM okadaic acid (OA), at 30 uMolar. In kind it is functional. The gist of the method: (§3)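 HL-60 cells at 5 × 10⁵/mL in RPMI1640 + 10% FBS were co-treated with 30 μM test compound and either 10 nM TPA or 50 nM OA for 16 h at 37 °C. Culture-medium TNF-α was measured by ELISA and expressed as % of inducer-alone control. Cell counts were taken at harvest. Assays were run in duplicate or triplicate (mean taken), at least three times.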

In experiment [6] the test system is HL-60. Put plainly: Tumor necrosis factor-alpha production in human leukemia cell line (HL-60) stimulated with 10 nM 12-O-tetradecanoylphorbol 13-acetate (TPA) at 30 uMolar. The class given is functional. The gist of the method: as §3
Experiment [7] relates to WI-38. Put plainly: The cytotoxicity of the compounds assessed using human embryonic lung fibroblast WI-38 cells at (264 micro M). The class given is functional, cell-based. The gist of the method: as §2
The test system of experiment [8] is WI-38. Briefly: The cytotoxicity of the compounds assessed using human embryonic lung fibroblast WI-38 cells at (97 micro M). The class given is functional, cell-based. The gist of the method: as §2
The subject of experiment [9] is WI-38. Briefly: The cytotoxicity of the compounds assessed using human embryonic lung fibroblast WI-38 cells at (87 micro M). The class given is functional, cell-based. The gist of the method:
as §2

Experiment [10] relates to HL-60. Put plainly: Amount of tumor necrosis factor-alpha produced by human leukemia cell line (HL-60) stimulated with 10 nM12-O-tetradecanoylphorbol 13-acetate (TPA) at 0.3 uM, measured by ELISA. In kind it is functional. The gist of the method:
as §1
On the technique in general: An ELISA detects its analyte on a solid surface through an enzyme-linked reagent.

Experiment [11] has as its system WI-38. Put plainly: The cytotoxicity assessed using human embryonic lung fibroblast WI-38 cells. In kind it is functional, cell-based. The gist of the method: as §2

A word on the IC50: it is the concentration needed to halve the response being measured. A higher IC50 goes with a need for much substance. For `C[C@@H](c1ccccc1)N1C(=O)c2c(F)c(F)c(F)c(F)c2C1=O`, the figures for the “Amount of TNF-alpha” value in the experiment with HL-60 [1] and in the experiment on HL-60 [2] were 70% and 143%, respectively. Besides, in the experiment on WI-38 [3], the concentration for half-maximal inhibition (IC50) was 26.8 µg/mL (≈ 82.9 µM).

In turn, `CC(C)c1cccc(C(C)C)c1N1C(=O)c2ccc(N)cc2C1=O` yielded a 50% inhibitory concentration (IC50) with WI-38 [4] of 17.4 µg/mL (≈ 54 µM). Also, the “Amount of TNF-alpha” value amounted to 28% in the experiment with HL-60 [5] and 242% in the experiment on HL-60 [6].

Consider `CC(C)c1cccc(C(C)C)c1N1C(=O)c2cccc([N+](=O)[O-])c2C1=O`, for which the entries for the “Amount of TNF-alpha” value in the experiment with HL-60 [5] and with HL-60 [6] were 54% and 792%, respectively. It took 93.1 µg/mL (≈ 264 µM) to reach half-maximal inhibition in the experiment on WI-38 [7] (IC50).

As for `Cc1cccc(C(C)C)c1N1C(=O)c2ccccc2C1=O`, the “Amount of TNF-alpha” value was 33% in the experiment with HL-60 [5] and 234% with HL-60 [6]. The molecule further displayed a half-maximal inhibitory concentration (IC50) in the experiment on WI-38 [8] of 28.1 µg/mL (≈ 101 µM).

With `O=C1c2c(F)c(F)c(F)c(F)c2C(=O)N1[C@@H]1CCc2ccccc21`, the “Amount of TNF-alpha” value is 43% in the experiment with HL-60 [1] and 233% with HL-60 [2]. The molecule further registered an IC50 in the experiment on WI-38 [9] of 30.3 µg/mL (≈ 90.4 µM).

Consider `CC(=O)Nc1ccc([C@H](C)N2C(=O)c3c(F)c(F)c(F)c(F)c3C2=O)cc1`, for which the “Amount of TNF-alpha” value is reported as 80% in the experiment on HL-60 [1] and 268% in the experiment with HL-60 [10].

As to `O=C1CCC(N2C(=O)c3ccccc3C2=O)C(=O)N1` (stereo not given) [THALIDOMIDE], the “Amount of TNF-alpha” value was 58% with HL-60 [5] and 135% in the experiment with HL-60 [6]. The molecule further registered an IC50 with WI-38 [11] greater than 100 µg/mL.
